16 molecules from ChEMBL document CHEMBL1156022, “Discovery of N-{N-[(3-cyanobenzene) sulfonyl]-4(R)-(3,3-difluoropiperidin-1-yl)-(l)-prolyl}-4-[(3',5'-dichloro-isonicotinoyl) amino]-(l)-phenylalanine (MK-0617), a highly potent and orally active VLA-4 antagonist” (Bioorg Med Chem Lett, 2009) can be followed below.

Molecules are shown by their SMILES. Some results are limits rather than exact numbers.

Data set [1] addresses T1, Integrin alpha-4/beta-1 (Homo sapiens, UniProt P05556+P13612). Kind of data set: Inhibition of VLA4 in human whole blood. The procedure, abridged: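 Competitive binding run in human whole blood; IC₅₀ read-out.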
Data set [2] addresses T1, Integrin alpha-4/beta-1. Kind of data set: Displacement of [35S]-labeled ligand from VLA4 in human Jurkat cells washed with buffer containing non activating Ca2+ and Mg2+ by competitive binding assay. The format is cell-based. The gist of the method:
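Competition binding in Jurkat cells with a ³⁵S-labeled ligand, VLA-4 held non-activated in Ca²⁺/Mg²⁺ buffer; IC₅₀ reported; data are means of three independent runs or n = 1.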
For orientation: Loss of bound radioactivity is the signal in a displacement assay; it reports binding, not function.

The target of data set [3] is T1, Integrin alpha-4/beta-1. Kind of data set: Receptor occupancy of VLA4 in whole blood washed with buffer containing activating Mn2+ at 37 degC after 3 hrs. Format: tissue-based.
The test system of data set [4] is Rattus norvegicus. Kind of data set: Receptor occupancy of VLA4 in rat at 1.5 mg/kg after 24 hrs. The format is functional. The gist of the method: (§1)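 Ethyl ester prodrug given orally to rats at 1.5 mpk; VLA-4 receptor occupancy measured at 12 h and 24 h post-dose.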
Data set [5] deals with Rattus norvegicus. Kind of data set: Receptor occupancy of VLA4 in rat at 1.5 mg/kg after 12 hrs. The format is functional. The gist of the method:
as §1

Data set [6] deals with Rattus norvegicus. Kind of data set: Receptor occupancy of VLA4 in rat at 5 mg/kg, po after 24 hrs. The format is functional. The gist of the method: (§2)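 Parent acid given orally to rats at 5 mpk; VLA-4 receptor occupancy assayed at 12 h and 24 h after dosing.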
Data set [7] can be described thus: Bioavailability in rat at 5 mg/kg, po. Format: ADME, organism-based. The settings on record: in vivo.
Data set [8] is described as follows: Plasma clearance in rat at 5 mg/kg, po. Format: ADME, organism-based. Further details: dose 5 mg/kg, route oral.
The test system of data set [9] is Rattus norvegicus. Briefly: Receptor occupancy of VLA4 in rat at 5 mg/kg, po after 12 hrs. Format: functional. The gist of the method:
as §2

Data set [10] deals with Integrin alpha-4/beta-1 (Rattus norvegicus). Briefly: Receptor occupancy of VLA4 in rat whole blood washed with buffer containing non activating Ca2+ and Mg2+ at 37 degC after 12 hrs.
Data set [11] has the same test system. Briefly: Receptor occupancy of VLA4 in rat whole blood washed with buffer containing non activating Ca2+ and Mg2+ at 37 degC after 24 hrs.
Data set [12] is described as follows: Cmax in rat at 5 mg/kg, po. The format is ADME, organism-based. Further details: dose 5 mg/kg, route oral. The settings on record: in vivo.
Data set [13] relates to Rattus norvegicus. Kind of data set: AUC in rat at 5 mg/kg, po. Format: ADME, organism-based, Plasma. Further details: dose 5 mg/kg, route oral. The settings on record: in vivo.
The target in data set [14] is T1, Integrin alpha-4/beta-1. Briefly: Displacement of [35S]-labeled ligand from VLA4 in human Jurkat cells washed with buffer containing activating Mn2+ by competitive binding assay. The format is cell-based.

T1 sequence (P05556 whole entry): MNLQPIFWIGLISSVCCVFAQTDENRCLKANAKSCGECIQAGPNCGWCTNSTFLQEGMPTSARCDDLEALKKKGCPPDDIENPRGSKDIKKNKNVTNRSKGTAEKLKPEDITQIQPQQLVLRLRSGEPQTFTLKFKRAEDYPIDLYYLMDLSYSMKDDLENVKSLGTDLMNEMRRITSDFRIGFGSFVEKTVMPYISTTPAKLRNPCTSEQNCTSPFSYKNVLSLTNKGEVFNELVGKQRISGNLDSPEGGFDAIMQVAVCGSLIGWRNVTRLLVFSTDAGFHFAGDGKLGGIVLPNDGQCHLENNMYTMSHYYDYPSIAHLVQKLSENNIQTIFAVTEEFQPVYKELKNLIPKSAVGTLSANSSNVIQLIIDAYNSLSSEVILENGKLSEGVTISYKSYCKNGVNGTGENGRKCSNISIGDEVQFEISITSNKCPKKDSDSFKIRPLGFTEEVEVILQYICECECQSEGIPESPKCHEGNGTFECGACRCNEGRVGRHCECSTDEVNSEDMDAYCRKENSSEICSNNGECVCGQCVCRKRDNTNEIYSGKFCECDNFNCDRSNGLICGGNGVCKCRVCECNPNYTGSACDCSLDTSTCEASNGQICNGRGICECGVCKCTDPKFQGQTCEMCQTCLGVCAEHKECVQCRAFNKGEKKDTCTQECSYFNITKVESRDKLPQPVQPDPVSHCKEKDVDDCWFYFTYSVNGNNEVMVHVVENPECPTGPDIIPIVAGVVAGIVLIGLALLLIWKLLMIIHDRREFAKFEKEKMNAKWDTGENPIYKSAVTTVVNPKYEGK
T1 sequence (P13612 whole entry): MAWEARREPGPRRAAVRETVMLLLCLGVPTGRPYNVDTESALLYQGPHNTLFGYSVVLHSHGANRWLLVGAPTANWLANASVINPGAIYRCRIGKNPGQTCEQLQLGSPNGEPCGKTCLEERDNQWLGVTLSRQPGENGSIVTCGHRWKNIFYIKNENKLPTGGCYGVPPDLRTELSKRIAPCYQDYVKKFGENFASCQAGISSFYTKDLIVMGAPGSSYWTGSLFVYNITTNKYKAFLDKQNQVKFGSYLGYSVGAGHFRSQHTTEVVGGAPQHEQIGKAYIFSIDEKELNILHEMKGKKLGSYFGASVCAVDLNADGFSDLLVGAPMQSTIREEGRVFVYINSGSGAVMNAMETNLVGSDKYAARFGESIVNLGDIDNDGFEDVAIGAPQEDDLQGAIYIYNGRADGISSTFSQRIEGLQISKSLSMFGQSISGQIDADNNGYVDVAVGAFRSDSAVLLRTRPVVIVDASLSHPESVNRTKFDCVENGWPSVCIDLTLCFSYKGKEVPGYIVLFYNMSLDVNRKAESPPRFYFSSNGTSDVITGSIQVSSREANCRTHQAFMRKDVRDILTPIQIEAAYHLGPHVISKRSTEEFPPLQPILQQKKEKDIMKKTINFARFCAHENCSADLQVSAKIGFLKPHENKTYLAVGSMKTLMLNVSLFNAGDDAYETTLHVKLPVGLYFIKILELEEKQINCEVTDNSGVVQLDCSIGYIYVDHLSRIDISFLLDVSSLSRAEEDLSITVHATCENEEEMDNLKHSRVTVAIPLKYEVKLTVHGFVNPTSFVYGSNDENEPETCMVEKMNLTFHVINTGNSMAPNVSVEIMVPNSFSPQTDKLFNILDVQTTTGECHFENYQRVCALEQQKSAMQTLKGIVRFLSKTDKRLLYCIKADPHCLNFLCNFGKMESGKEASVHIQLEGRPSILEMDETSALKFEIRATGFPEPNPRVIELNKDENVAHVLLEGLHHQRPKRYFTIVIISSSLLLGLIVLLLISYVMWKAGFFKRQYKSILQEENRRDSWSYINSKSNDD

For orientation: IC50 means the concentration that inhibits the measured activity by half. Regarding `N#Cc1cccc(S(=O)(=O)N2C[C@H](N(CC(F)(F)F)C3CCC3)C[C@H]2C(=O)N[C@@H](Cc2ccc(NC(=O)c3c(Cl)cncc3Cl)cc2)C(=O)O)c1`, the IC50 at Integrin alpha-4/beta-1 [1] came to 3.1 nM; on Integrin alpha-4/beta-1 [2], 0.02 nM.

For the molecule `N#Cc1cccc(S(=O)(=O)N2C[C@H](N3CCCCC3)C[C@H]2C(=O)N[C@@H](Cc2ccc(NC(=O)c3c(Cl)cncc3Cl)cc2)C(=O)O)c1`, the IC50 on Integrin alpha-4/beta-1 [2] is 0.11 nM.

`N#Cc1cccc(S(=O)(=O)N2C[C@H](N3CCC(F)CC3)C[C@H]2C(=O)N[C@@H](Cc2ccc(NC(=O)c3c(Cl)cncc3Cl)cc2)C(=O)O)c1`: the IC50 at Integrin alpha-4/beta-1 [2] was found to be 0.35 nM.

As for `N#Cc1cccc(S(=O)(=O)N2C[C@H](NC3CCC3)C[C@H]2C(=O)N[C@@H](Cc2ccc(NC(=O)c3c(Cl)cncc3Cl)cc2)C(=O)O)c1`, the IC50 at Integrin alpha-4/beta-1 [2] was found to be 0.15 nM. This molecule gave an Activity at Integrin alpha-4/beta-1 [3] of 95%.

In turn, `N#Cc1cccc(S(=O)(=O)N2C[C@H](N3CC[C@@H](F)C3)C[C@H]2C(=O)N[C@@H](Cc2ccc(NC(=O)c3c(Cl)cncc3Cl)cc2)C(=O)O)c1` showed an IC50 on Integrin alpha-4/beta-1 [2] of 0.12 nM.

In turn, `N#Cc1cccc(S(=O)(=O)N2C[C@H](N3CC(F)C3)C[C@H]2C(=O)N[C@@H](Cc2ccc(NC(=O)c3c(Cl)cncc3Cl)cc2)C(=O)O)c1` showed an IC50 at Integrin alpha-4/beta-1 [2] of 0.27 nM.

In the case of `N#Cc1cccc(S(=O)(=O)N2C[C@H](N3CCCC3)C[C@H]2C(=O)N[C@@H](Cc2ccc(NC(=O)c3c(Cl)cncc3Cl)cc2)C(=O)O)c1`, the IC50 at Integrin alpha-4/beta-1 [2] came to 0.22 nM.

On to `N#Cc1cccc(S(=O)(=O)N2C[C@H](N3CCC3)C[C@H]2C(=O)N[C@@H](Cc2ccc(NC(=O)c3c(Cl)cncc3Cl)cc2)C(=O)O)c1`, for which the IC50 on Integrin alpha-4/beta-1 [2] amounted to 0.15 nM. The IC50 values of the last two molecules are within 1.5-fold of each other.

`CCOC(=O)[C@H](Cc1ccc(NC(=O)c2c(Cl)cncc2Cl)cc1)NC(=O)[C@@H]1C[C@@H](NC2CCC2)CN1S(=O)(=O)c1cccc(C#N)c1` displayed an Activity in the data set with Rattus norvegicus [4] of 25%.

As for `CCOC(=O)[C@H](Cc1ccc(NC(=O)c2c(Cl)cncc2Cl)cc1)NC(=O)[C@@H]1C[C@@H](N2CCCC(F)(F)C2)CN1S(=O)(=O)c1cccc(C#N)c1`, the Activity in the data set on Rattus norvegicus [4] was 60%; in the data set with Rattus norvegicus [5], 88%.

In the case of `N#Cc1cccc(S(=O)(=O)N2C[C@H](N3CC[C@H](F)C3)C[C@H]2C(=O)N[C@@H](Cc2ccc(NC(=O)c3c(Cl)cncc3Cl)cc2)C(=O)O)c1`, the IC50 on Integrin alpha-4/beta-1 [2] came to 0.24 nM. That is a sub-nanomolar value.

Consider `N#Cc1cccc(S(=O)(=O)N2C[C@H](N3CCC(F)(F)C3)C[C@H]2C(=O)N[C@@H](Cc2ccc(NC(=O)c3c(Cl)cncc3Cl)cc2)C(=O)O)c1`, for which, on Integrin alpha-4/beta-1 [2], the IC50 was 0.1 nM. This IC50 is about 2.4-fold lower than that of the molecule before.

By bioavailability is commonly meant the share of a dose that reaches the circulation, judged against a reference dose that is usually intravenous. Low values mean little systemic uptake, high ones much systemic uptake. As usually defined, the CL/F is clearance divided by bioavailability, as obtained after extravascular dosing. As usually defined, the Cmax is the highest concentration seen after dosing. In general, AUC refers to concentration integrated over time. A higher AUC goes with more exposure. Take `N#Cc1cccc(S(=O)(=O)N2C[C@H](N3CCCC(F)(F)C3)C[C@H]2C(=O)N[C@@H](Cc2ccc(NC(=O)c3c(Cl)cncc3Cl)cc2)C(=O)O)c1`: the Activity in the data set with Rattus norvegicus [6] came to 22%; in the data set on Rattus norvegicus [9] it was 65%; in [10], 70%; at Integrin alpha-4/beta-1 [3], 95%; in data set [11], 40%. The bioavailability in [7] is under 5%. Moreover, the CL/F in data set [8] was over 100 mL/min/kg. For the same molecule, the IC50 against Integrin alpha-4/beta-1 [1] turned out to be 0.07 nM; on Integrin alpha-4/beta-1 [2], 0.03 nM; on Integrin alpha-4/beta-1 [14] it was 0.02 nM. The molecule further showed a Cmax in [12] of 27 nM. The molecule further returned an AUC in the data set on Rattus norvegicus [13] of 0.05 µM·h.

With `N#Cc1cccc(S(=O)(=O)N2C[C@H](N3CCCC(F)C3)C[C@H]2C(=O)N[C@@H](Cc2ccc(NC(=O)c3c(Cl)cncc3Cl)cc2)C(=O)O)c1` (stereo not given in full), the IC50 on Integrin alpha-4/beta-1 [2] worked out at 0.21 nM.

`N#Cc1cccc(S(=O)(=O)N2C[C@H](N3CC(F)(F)C3)C[C@H]2C(=O)N[C@@H](Cc2ccc(NC(=O)c3c(Cl)cncc3Cl)cc2)C(=O)O)c1` registered an IC50 at Integrin alpha-4/beta-1 [2] of 0.9 nM.

Turning to `N#Cc1cccc(S(=O)(=O)N2C[C@H](N3CCC(F)(F)CC3)C[C@H]2C(=O)N[C@@H](Cc2ccc(NC(=O)c3c(Cl)cncc3Cl)cc2)C(=O)O)c1`, on Integrin alpha-4/beta-1 [2], the IC50 turned out to be 0.22 nM.
